Assay results published in ChEMBL document CHEMBL1138563, “Synthesis and in vitro antimicrobial activity of some novel substituted benzimidazole derivatives having potent activity against MRSA” (2009).
Values after ≈ are worked out from the molar mass of the structure shown.

Assays:
Assay type in all cases: functional
Escherichia coli = assay: Antimicrobial activity against Escherichia coli ATCC 25922 by tube dilution method
Outline: (§1)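 Tube dilution MIC determination. Test agents and reference drugs are dissolved as a stock in 50% DMSO–water, then diluted 4-fold with culture medium plus inoculum. The first dilution (12.5% DMSO) is excluded from scoring. The read-out is the minimum inhibitory concentration.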

Staphylococcus aureus [1] = assay: Antimicrobial activity against methicillin-resistant Staphylococcus aureus isolates by tube dilution method
Outline: (§2)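 Tube dilution MIC assay. Compounds and standard drugs were dissolved in 50% DMSO–water as stock. The stock was diluted 4-fold with culture medium plus bacterial suspension to give the starting test concentration. That initial tube contained 12.5% DMSO, so no data were taken from it. The MIC was then read across the dilution series.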

Staphylococcus aureus [2] = assay: Antimicrobial activity against Staphylococcus aureus ATCC 25923 by tube dilution method; outline: as §2
Bacillus subtilis = assay: Antimicrobial activity against Bacillus subtilis ATCC 6633 by tube dilution method; outline: as §1
Candida albicans = assay: Antimicrobial activity against Candida albicans ATCC 10145 by tube dilution method; outline: as §1
Staphylococcus aureus [3] = assay: Antimicrobial activity against methicillin-resistant Staphylococcus aureus ATCC […] by tube dilution method; outline: as §2

SMILES | MIC (Escherichia coli) | MIC (Staphylococcus aureus [1]) | MIC (Staphylococcus aureus [2]) | MIC (Bacillus subtilis) | MIC (Candida albicans) | MIC (Staphylococcus aureus [3])
COc1ccc(-c2nc3cc(Cl)c(Cl)cc3n2C2CCCC2)cc1 | 50 µg/mL (≈ 138 µM) | 25 µg/mL (≈ 69.2 µM) | 25 µg/mL (≈ 69.2 µM) | 50 µg/mL (≈ 138 µM) | 6.25 µg/mL (≈ 17.3 µM) | 25 µg/mL (≈ 69.2 µM)
Nc1nc2cc(Cl)c(Cl)cc2n1C1CCCC1 | 50 µg/mL (≈ 185 µM) | 6.25 µg/mL (≈ 23.1 µM) | 3.12 µg/mL (≈ 11.5 µM) | 6.25 µg/mL (≈ 23.1 µM) | 6.25 µg/mL (≈ 23.1 µM) | 6.25 µg/mL (≈ 23.1 µM)
CC(=O)Oc1ccc(-c2nc3cc(Cl)c(Cl)cc3n2C2CCCC2)cc1 | 25 µg/mL (≈ 64.2 µM) | 50 µg/mL (≈ 128 µM) | 50 µg/mL (≈ 128 µM) | 25 µg/mL (≈ 64.2 µM) | 12.5 µg/mL (≈ 32.1 µM) | 50 µg/mL (≈ 128 µM)
Fc1ccc(-c2nc3cc(Cl)c(Cl)cc3[nH]2)cc1 | 50 µg/mL (≈ 178 µM) | 3.12 µg/mL (≈ 11.1 µM) | 3.12 µg/mL (≈ 11.1 µM) | 6.25 µg/mL (≈ 22.2 µM) | 6.25 µg/mL (≈ 22.2 µM) | 3.12 µg/mL (≈ 11.1 µM)
Clc1cc2ncn(C3CCCC3)c2cc1Cl | 50 µg/mL (≈ 196 µM) | 6.25 µg/mL (≈ 24.5 µM) | 6.25 µg/mL (≈ 24.5 µM) | 12.5 µg/mL (≈ 49 µM) | 12.5 µg/mL (≈ 49 µM) | 6.25 µg/mL (≈ 24.5 µM)
Clc1cc2nc(Cl)n(C3CCCC3)c2cc1Cl | 50 µg/mL (≈ 173 µM) | 6.25 µg/mL (≈ 21.6 µM) | 3.12 µg/mL (≈ 10.8 µM) | 25 µg/mL (≈ 86.3 µM) | 50 µg/mL (≈ 173 µM) | 6.25 µg/mL (≈ 21.6 µM)
CC(C)Nc1nc2cc(Cl)c(Cl)cc2n1C1CCCC1 | 50 µg/mL (≈ 160 µM) | 50 µg/mL (≈ 160 µM) | 50 µg/mL (≈ 160 µM) | 50 µg/mL (≈ 160 µM) | 50 µg/mL (≈ 160 µM) | 50 µg/mL (≈ 160 µM)
CCOc1cc2c(cc1Cl)nc(-c1ccc(OC(C)=O)cc1)n2C1CCCC1 | 50 µg/mL (≈ 125 µM) | 50 µg/mL (≈ 125 µM) | 50 µg/mL (≈ 125 µM) | 25 µg/mL (≈ 62.7 µM) | 6.25 µg/mL (≈ 15.7 µM) | 50 µg/mL (≈ 125 µM)
CCOc1cc2c(cc1Cl)nc(-c1ccc(Cl)cc1)n2C1CCCC1 | 50 µg/mL (≈ 133 µM) | 50 µg/mL (≈ 133 µM) | 50 µg/mL (≈ 133 µM) | 25 µg/mL (≈ 66.6 µM) | 25 µg/mL (≈ 66.6 µM) | 50 µg/mL (≈ 133 µM)
CCOc1cc2c(cc1Cl)nc(-c1cccc([N+](=O)[O-])c1)n2C1CCCC1 | 50 µg/mL (≈ 130 µM) | 12.5 µg/mL (≈ 32.4 µM) | 50 µg/mL (≈ 130 µM) | 25 µg/mL (≈ 64.8 µM) | 6.25 µg/mL (≈ 16.2 µM) | 25 µg/mL (≈ 64.8 µM)
COc1ccc(-c2nc3cc(Cl)ccc3n2C2CCCC2)cc1 | 25 µg/mL (≈ 76.5 µM) | 50 µg/mL (≈ 153 µM) | 50 µg/mL (≈ 153 µM) | 25 µg/mL (≈ 76.5 µM) | 12.5 µg/mL (≈ 38.2 µM) | 50 µg/mL (≈ 153 µM)
Fc1ccc(-c2nc3cc(Cl)ccc3n2C2CCCC2)cc1 | 25 µg/mL (≈ 79.4 µM) | 25 µg/mL (≈ 79.4 µM) | 25 µg/mL (≈ 79.4 µM) | 12.5 µg/mL (≈ 39.7 µM) | 12.5 µg/mL (≈ 39.7 µM) | 25 µg/mL (≈ 79.4 µM)
CC(C)(C)c1ccc(-c2nc3cc(Cl)ccc3n2C2CCCC2)cc1 | 25 µg/mL (≈ 70.8 µM) | 6.25 µg/mL (≈ 17.7 µM) | 50 µg/mL (≈ 142 µM) | 50 µg/mL (≈ 142 µM) | 12.5 µg/mL (≈ 35.4 µM) | 12.5 µg/mL (≈ 35.4 µM)
N#Cc1ccc(-c2nc3cc(Cl)ccc3n2C2CCCC2)cc1 | 50 µg/mL (≈ 155 µM) | ≥ 50 µg/mL | 50 µg/mL (≈ 155 µM) | 50 µg/mL (≈ 155 µM) | 6.25 µg/mL (≈ 19.4 µM) | ≥ 50 µg/mL
Clc1ccc2c(c1)nc(-c1ccc(OCc3ccccc3)cc1)n2C1CCCC1 | 50 µg/mL (≈ 124 µM) | 6.25 µg/mL (≈ 15.5 µM) | 3.12 µg/mL (≈ 7.74 µM) | 50 µg/mL (≈ 124 µM) | 25 µg/mL (≈ 62 µM) | 6.25 µg/mL (≈ 15.5 µM)
Clc1ccc(-c2nc3cc(Cl)ccc3n2C2CCCC2)cc1 | 25 µg/mL (≈ 75.5 µM) | 50 µg/mL (≈ 151 µM) | 50 µg/mL (≈ 151 µM) | 25 µg/mL (≈ 75.5 µM) | 25 µg/mL (≈ 75.5 µM) | 50 µg/mL (≈ 151 µM)
Fc1ccc(-c2nc3cc(Cl)c(Cl)cc3n2C2CCCC2)cc1 | 25 µg/mL (≈ 71.6 µM) | 50 µg/mL (≈ 143 µM) | 25 µg/mL (≈ 71.6 µM) | 50 µg/mL (≈ 143 µM) | 25 µg/mL (≈ 71.6 µM) | 50 µg/mL (≈ 143 µM)
Clc1ccc(-c2nc3cc(Cl)c(Cl)cc3[nH]2)cc1 | 50 µg/mL (≈ 168 µM) | 3.12 µg/mL (≈ 10.5 µM) | 3.12 µg/mL (≈ 10.5 µM) | 50 µg/mL (≈ 168 µM) | 12.5 µg/mL (≈ 42 µM) | 3.12 µg/mL (≈ 10.5 µM)

SMILES | MIC (Escherichia coli) | MIC (Staphylococcus aureus [1]) | MIC (Staphylococcus aureus [2]) | MIC (Bacillus subtilis) | MIC (Candida albicans) | MIC (Staphylococcus aureus [3])
CC(C)(C)c1ccc(-c2nc3cc(Cl)c(Cl)cc3[nH]2)cc1 | 50 µg/mL (≈ 157 µM) | 3.12 µg/mL (≈ 9.77 µM) | 3.12 µg/mL (≈ 9.77 µM) | 6.25 µg/mL (≈ 19.6 µM) | 12.5 µg/mL (≈ 39.2 µM) | 3.12 µg/mL (≈ 9.77 µM)
Clc1cc2nc(-c3ccc4ccccc4c3)[nH]c2cc1Cl | 50 µg/mL (≈ 160 µM) | 50 µg/mL (≈ 160 µM) | 50 µg/mL (≈ 160 µM) | 25 µg/mL (≈ 79.8 µM) | 25 µg/mL (≈ 79.8 µM) | 50 µg/mL (≈ 160 µM)
O=[N+]([O-])c1cccc(-c2nc3cc(Cl)ccc3n2C2CCCC2)c1 | 50 µg/mL (≈ 146 µM) | 50 µg/mL (≈ 146 µM) | 50 µg/mL (≈ 146 µM) | 25 µg/mL (≈ 73.1 µM) | 12.5 µg/mL (≈ 36.6 µM) | 50 µg/mL (≈ 146 µM)
CC(C)(C)c1ccc(-c2nc3cc(Cl)c(Cl)cc3n2C2CCCC2)cc1 | 50 µg/mL (≈ 129 µM) | 25 µg/mL (≈ 64.5 µM) | 6.25 µg/mL (≈ 16.1 µM) | 25 µg/mL (≈ 64.5 µM) | 25 µg/mL (≈ 64.5 µM) | 25 µg/mL (≈ 64.5 µM)
Clc1cc2nc(-c3ccc4ccccc4c3)n(C3CCCC3)c2cc1Cl | 50 µg/mL (≈ 131 µM) | 25 µg/mL (≈ 65.6 µM) | 50 µg/mL (≈ 131 µM) | 12.5 µg/mL (≈ 32.8 µM) | 12.5 µg/mL (≈ 32.8 µM) | 25 µg/mL (≈ 65.6 µM)
Clc1ccc2c(c1)nc(-c1ccc3ccccc3c1)n2C1CCCC1 | 50 µg/mL (≈ 144 µM) | 25 µg/mL (≈ 72.1 µM) | 25 µg/mL (≈ 72.1 µM) | 25 µg/mL (≈ 72.1 µM) | 6.25 µg/mL (≈ 18 µM) | 25 µg/mL (≈ 72.1 µM)
CCOc1cc2c(cc1Cl)nc(-c1ccc(F)cc1)n2C1CCCC1 | 50 µg/mL (≈ 139 µM) | 6.25 µg/mL (≈ 17.4 µM) | 6.25 µg/mL (≈ 17.4 µM) | 25 µg/mL (≈ 69.7 µM) | 50 µg/mL (≈ 139 µM) | 6.25 µg/mL (≈ 17.4 µM)
Nc1nc2cc(Cl)ccc2n1C1CCCC1 | 50 µg/mL (≈ 212 µM) | 50 µg/mL (≈ 212 µM) | 25 µg/mL (≈ 106 µM) | 25 µg/mL (≈ 106 µM) | 25 µg/mL (≈ 106 µM) | 50 µg/mL (≈ 212 µM)
Clc1ccc2c(c1)ncn2C1CCCC1 | ≥ 50 µg/mL | 50 µg/mL (≈ 227 µM) | 50 µg/mL (≈ 227 µM) | 50 µg/mL (≈ 227 µM) | 50 µg/mL (≈ 227 µM) | 50 µg/mL (≈ 227 µM)
Clc1cc2nc(Br)n(C3CCCC3)c2cc1Cl | 50 µg/mL (≈ 150 µM) | 6.25 µg/mL (≈ 18.7 µM) | 3.12 µg/mL (≈ 9.34 µM) | 25 µg/mL (≈ 74.8 µM) | 25 µg/mL (≈ 74.8 µM) | 6.25 µg/mL (≈ 18.7 µM)
CC(=O)Oc1ccc(-c2nc3cc(Cl)ccc3n2C2CCCC2)cc1 | 50 µg/mL (≈ 141 µM) | 50 µg/mL (≈ 141 µM) | 50 µg/mL (≈ 141 µM) | 50 µg/mL (≈ 141 µM) | 50 µg/mL (≈ 141 µM) | 50 µg/mL (≈ 141 µM)
Clc1ccc(-c2nc3cc(Cl)c(Cl)cc3n2C2CCCC2)cc1 | 50 µg/mL (≈ 137 µM) | 50 µg/mL (≈ 137 µM) | 50 µg/mL (≈ 137 µM) | 25 µg/mL (≈ 68.4 µM) | 12.5 µg/mL (≈ 34.2 µM) | 50 µg/mL (≈ 137 µM)
CN(C)c1ccc(-c2nc3cc(Cl)ccc3n2C2CCCC2)cc1 | 50 µg/mL (≈ 147 µM) | 25 µg/mL (≈ 73.6 µM) | 12.5 µg/mL (≈ 36.8 µM) | 25 µg/mL (≈ 73.6 µM) | 12.5 µg/mL (≈ 36.8 µM) | 25 µg/mL (≈ 73.6 µM)
CC1(C)S[C@@H]2[C@H](NC(=O)[C@H](N)c3ccccc3)C(=O)N2[C@H]1C(=O)O [AMPICILLIN] | – | 50 µg/mL (≈ 143 µM) | 0.78 µg/mL (≈ 2.23 µM) | – | – | 50 µg/mL (≈ 143 µM)
O=C(O)c1cn(C2CC2)c2cc(N3CCNCC3)c(F)cc2c1=O [CIPROFLOXACIN] | – | 12.5 µg/mL (≈ 37.7 µM) | 0.78 µg/mL (≈ 2.35 µM) | 0.09 µg/mL (≈ 0.272 µM) | – | –
OC(Cn1cncn1)(Cn1cncn1)c1ccc(F)cc1F [FLUCONAZOLE] | – | – | – | – | 1.56 µg/mL (≈ 5.09 µM) | –
CC1(C)S[C@@H]2[C@H](NC(=O)[C@H](N)c3ccccc3)C(=O)N2[C@H]1C(=O)OCOC(=O)[C@@H]1N2C(=O)C[C@H]2S(=O)(=O)C1(C)C [SULTAMICILLIN] | – | 25 µg/mL (≈ 42 µM) | 0.39 µg/mL (≈ 0.656 µM) | 0.78 µg/mL (≈ 1.31 µM) | – | 25 µg/mL (≈ 42 µM)
